Measured values pooled from the literature.
Target: Serine/threonine-protein kinase Nek11 (NEK11, Homo sapiens, UniProt Q8NG66)
Residues used in one study (Q8NG66 1-645): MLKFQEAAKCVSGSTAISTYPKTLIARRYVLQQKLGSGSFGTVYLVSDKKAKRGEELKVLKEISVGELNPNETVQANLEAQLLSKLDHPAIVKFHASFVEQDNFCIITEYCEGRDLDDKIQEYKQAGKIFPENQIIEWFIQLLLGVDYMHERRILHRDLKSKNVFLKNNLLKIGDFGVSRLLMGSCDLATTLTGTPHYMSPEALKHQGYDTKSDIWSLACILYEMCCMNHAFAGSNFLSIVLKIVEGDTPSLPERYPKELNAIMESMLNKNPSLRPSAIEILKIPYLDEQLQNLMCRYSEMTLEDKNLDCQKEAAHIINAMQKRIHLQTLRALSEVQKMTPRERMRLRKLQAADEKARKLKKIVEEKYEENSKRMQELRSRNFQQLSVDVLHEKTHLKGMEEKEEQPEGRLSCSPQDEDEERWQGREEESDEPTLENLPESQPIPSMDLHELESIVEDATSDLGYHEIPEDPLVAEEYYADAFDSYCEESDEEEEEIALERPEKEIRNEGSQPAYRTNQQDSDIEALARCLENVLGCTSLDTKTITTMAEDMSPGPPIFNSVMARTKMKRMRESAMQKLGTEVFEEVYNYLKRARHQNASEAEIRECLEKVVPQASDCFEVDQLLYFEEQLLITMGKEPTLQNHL

| SMILES | assay | conditions | endpoint | result |
| --- | --- | --- | --- | --- |
| C[C@@H]1CCN(C(=O)CC#N)C[C@@H]1N(C)c1ncnc2[nH]ccc12 | cell-free assay, inhibitor | 0.5 µM | remaining signal | 91.7% |
| CCN(CC)CCNC(=O)c1c(C)[nH]c(/C=C2\C(=O)Nc3ccc(F)cc32)c1C | enzyme activity, inhibitor | 10 µM | inhibition | 46% |
| N#CCCc1ccc2c(c1)-c1[nH]c3ccc([N+](=O)[O-])cc3c1CC(=O)N2 | cell-free assay | 0.5 µM | remaining signal | 101% |
| CC(C)(O)[C@H]1CC[C@H](Nc2ccc3ncc(-c4cccc(C(F)(F)F)c4)n3n2)CC1 | enzyme activity, inhibitor | 1 µM | remaining activity | 120% |
| C[C@H](c1ccc(F)cc1)N(Cc1cccc(C(=O)O)c1)C(=O)c1cnc2ccccc2c1 | cell-free assay, competition with immobilised ligand | 1 µM | remaining binding | 82% |
| Cc1cc(NC(=O)c2cccc3cc(-c4cccc5[nH]nc(N)c45)ccc23)ccc1F | enzyme activity, inhibitor | 0.1 µM | activity vs control | 91% |
| CS(=O)(=O)N1CCCC(NC(=O)[C@H](CCC2CCCCC2)NC(=O)c2ccc(CNc3ncnc4c3nnn4-c3ccccc3)cc2)C1 (some centres unmarked) | cell-free assay, competition with immobilised ligand | 0.1 µM | remaining binding | 100% |
| Cc1sc(C(=O)NC2COC2)cc1-n1cc(NC(=O)Nc2c(F)cccc2Cl)cn1 | enzyme activity, inhibitor | 10 µM | remaining activity | 70% |
| Oc1cccc(-c2nc(N3CCOCC3)c3oc4ncccc4c3n2)c1 | cell-free assay | 0.5 µM | remaining signal | 109% |
| NS(=O)(=O)c1cc(NC(=O)C2(c3ccccc3Cl)CC2)ccc1Oc1cccc(Cl)c1 | cell-free assay, competition with immobilised ligand | 1 µM | remaining binding | 100% |
| Cc1ccc(NC(=O)c2ccc(C)c(C(F)(F)F)c2)cc1C#Cc1nn(C2CCC(O)CC2)c2ncnc(N)c12 (centres unmarked) | cell-free assay | 10 µM | remaining signal | 50% |
| CNC(=O)c1cc(Oc2ccc(NC(=O)Nc3ccc(Cl)c(C(F)(F)F)c3)cc2)ccn1 | enzyme activity, inhibitor | 10 µM | inhibition | 28% |
| O=C(Nc1cnn(-c2csc(C(=O)NC3COC3)c2)c1)Nc1ccccc1Cl | enzyme activity, inhibitor | 5 µM | remaining activity | 145% |
| Cc1ccc(Nc2nccc(N(C)c3ccc4c(C)n(C)nc4c3)n2)cc1S(N)(=O)=O | enzyme activity, inhibitor | 0.3 µM | inhibition | -9% |
| CC(=O)N1CCC(c2ccc(C(=O)NC(=N)N)cc2C(F)(F)F)CC1 | cell-free assay, competition with immobilised ligand | 1 µM | remaining binding | 100% |
| O=C1Nc2ccc(Cl)cc2C1=Cc1cc(Cl)c(O)c(Cl)c1 | cell-free assay | 0.5 µM | remaining signal | 104% |
| CN([C@@H]1CCc2c(CC(=O)O)c3ccccc3n2C1)S(=O)(=O)c1ccc(F)cc1 | cell-free assay, competition with immobilised ligand | 1 µM | remaining binding | 100% |
| CCN(CC)c1ccc(C2=NNC(=O)CC2C)cc1[N+](=O)[O-] (centres unmarked) | enzyme activity, inhibitor | 10 µM | remaining activity | 114% |
| C[C@H](c1cccc(C#N)c1)n1cc(Cl)cc(C(N)=O)c1=N | cell-free assay, competition with immobilised ligand | 1 µM | remaining binding | 100% |
| CC(C)(C)c1nc(-c2cccc(NS(=O)(=O)c3c(F)cccc3F)c2F)c(-c2ccnc(N)n2)s1 | enzyme activity, inhibitor, radiometric | 1 µM | remaining activity | 1% |
